Source: ChEMBL document CHEMBL5131565, “Structure-Guided Optimization of Small-Molecule Folate Uptake Inhibitors Targeting the Energy-Coupling Factor Transporters” (J Med Chem, 2022)
Converted amounts (≈) assume the structure as drawn.

Experiments:
[1] = target: T1, Energy-coupling factor transporter transmembrane protein EcfT (Lactobacillus casei) (UniProt A0A510WMC0); test: Inhibition of Lactobacillus casei ECF-FolT assessed as inhibition of radiolabelled folic acid uptake at 50 uM pre-incubated for 10 mins followed tritium labeled folic acid addition measured after 30 mins by liquid scintillation analysis relative to control; settings: Lacticaseibacillus casei, time 40.0 min
T1 sequence (whole entry): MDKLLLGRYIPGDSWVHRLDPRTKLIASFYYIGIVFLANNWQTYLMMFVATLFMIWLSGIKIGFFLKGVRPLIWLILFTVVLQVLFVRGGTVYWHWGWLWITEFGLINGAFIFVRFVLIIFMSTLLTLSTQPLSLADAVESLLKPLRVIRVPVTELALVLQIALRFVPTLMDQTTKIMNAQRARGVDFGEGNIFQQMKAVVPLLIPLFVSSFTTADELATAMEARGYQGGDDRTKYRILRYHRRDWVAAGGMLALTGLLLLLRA
In short: (§1)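 Whole-cell *L. casei* assay of ECF-FolT-mediated folate uptake. Compounds were first tested at 50 μM and reported as % inhibition. IC50 was determined for those giving more than 70% inhibition at 50 μM. Data come from two independent experiments, each run in duplicate.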

[2] = target: T2, Energy-coupling factor transporter transmembrane protein EcfT (Lactobacillus casei, UniProt A0A510WMC0); test: Inhibition of Lactobacillus casei ECF-FolT assessed as inhibition of radiolabelled folic acid uptake pre-incubated for 10 mins followed tritium labeled folic acid addition measured after 30 mins by liquid scintillation analysis; parameters: species or system Lacticaseibacillus casei; in short: as §1
T2 sequence (A0A510WMC0 whole entry): T1 sequence (whole entry)

HepG2 = test: Cytotoxicity against human HepG2 cells assessed as reduction in cell viability measured after 48 hrs by MTT assay; format: toxicity, cell-based
Enterococcus faecium [3] = test: Antibacterial activity against Enterococcus faecium DSM-20477 measured after 24 hrs by CLSI protocol based microbroth dilution method; format: functional
Enterococcus faecium [4] = test: Antibacterial activity against vancomycin-resistant Enterococcus faecium DSM-17050 measured after 24 hrs by CLSI protocol based microbroth dilution method; format: functional
Streptococcus pneumoniae [5] = test: Antibacterial activity against Streptococcus pneumoniae DSM-20566 measured after 24 hrs by CLSI protocol based microbroth dilution method; format: functional
Streptococcus pneumoniae [6] = test: Antibacterial activity against penicillin-resistant Streptococcus pneumoniae DSM-11865 measured after 24 hrs by CLSI protocol based microbroth dilution method; format: functional
Staphylococcus aureus = test: Antibacterial activity against Staphylococcus aureus Newman measured after 24 hrs by CLSI protocol based microbroth dilution method; format: functional
HEK293 = test: Cytotoxicity against HEK293 cells assessed as reduction in cell viability measured after 48 hrs by MTT assay; format: toxicity, cell-based, Homo sapiens
A549 = test: Cytotoxicity against human A549 cells assessed as reduction in cell viability measured after 48 hrs by MTT assay; format: toxicity, cell-based
[7] = Kinetic solubility of the compound; format: physicochemical; settings: read-out: Kinetic_solubility

Structure (SMILES) | inhibition [1] [%] | IC50 [2] [µM] | also measured
CCCCCCNC(=O)Nc1c(-c2ccc(Cl)c(Cl)c2)csc1C(=O)O | 90.6 | 6 | –
CCCCCCNC(=O)Nc1cc(-c2ccc(C(F)(F)F)cc2)sc1C(=O)O | 27.1 | – | –
CCCCCCNC(=O)Nc1cc(-c2ccc(OC)cc2)sc1C(=O)O | 12.1 | – | –
CCCCN(CCc1ccccc1)C(=O)Nc1cc(-c2ccc(Cl)c(Cl)c2)sc1C(=O)O | 57.8 | – | –
NC(=O)Nc1cc(-c2ccc(Cl)c(Cl)c2)sc1C(=O)O | 42.4 | – | –
CC(C)NC(=O)Nc1cc(-c2ccc(Cl)c(Cl)c2)sc1C(=O)O | 39.3 | – | –
O=C(NCc1cccnc1)Nc1cc(-c2ccc(Cl)c(Cl)c2)sc1C(=O)O | 58 | – | –
CCN(Cc1ccccc1)C(=O)Nc1cc(-c2ccc(OC(F)(F)F)cc2)sc1C(=O)O | 67.2 | – | –
CCCCCCNC(=O)Nc1sc(-c2ccc(Cl)c(Cl)c2)cc1C(=O)O | 17.9 | – | –
CCCCCCNC(=O)Nc1cc(-c2cccc(Cl)c2)sc1C(=O)O | 36.2 | – | –
CCCCCCNC(=O)Nc1cc(-c2cccc([N+](=O)[O-])c2)sc1C(=O)O | 65.3 | 43.3 | –
CCCCNC(=O)Nc1cc(-c2ccc(Cl)c(Cl)c2)sc1C(=O)O | 61.9 | – | –
CCCCC(=O)Nc1c(-c2ccc(Cl)c(Cl)c2)csc1C(=O)O | 31.8 | – | –
CCCCCCNC(=O)Nc1cc(-c2ccc([N+](=O)[O-])cc2)sc1C(=O)O | 82.1 | 25.1 | –
CCCCCCNC(=O)Nc1cc(-c2cccc(C(F)(F)F)c2)sc1C(=O)O | 52.3 | – | –
CCCCCCNC(=O)Nc1scc(-c2ccc(Cl)c(Cl)c2)c1C(=O)O | 87.5 | 18.5 | –
COc1ccc(CNC(=O)Nc2cc(-c3ccc(Cl)c(Cl)c3)sc2C(=O)O)cc1 | 54.3 | – | –
O=C(O)CCCNC(=O)Nc1cc(-c2ccc(Cl)c(Cl)c2)sc1C(=O)O | 0.2 | – | –
O=C(NCc1ccccc1)Nc1cc(-c2ccc(Cl)c(Cl)c2)sc1C(=O)O | 71.1 | 17.8 | –
CCN(Cc1ccccc1)C(=O)Nc1cc(-c2cc(Cl)cc(Cl)c2)sc1C(=O)O | 22 | – | –
CCCCCCNC(=O)Nc1cc(-c2ccc(Cl)cc2Cl)sc1C(=O)O | 67.9 | – | –
CCCCCCNc1c(-c2ccc(Cl)c(Cl)c2)csc1C(=O)O | 95.2 | – | –
O=C(NCc1ccccn1)Nc1cc(-c2ccc(Cl)c(Cl)c2)sc1C(=O)O | 59 | – | –
CCN(Cc1ccccc1)C(=O)Nc1cc(-c2ccc(Cl)c(Cl)c2)sc1C(=O)O | 89.4 | 11.4 | –

Structure (SMILES) | inhibition [1] [%] | IC50 [2] [µM] | also measured
O=C(O)c1sc(-c2ccc(Cl)c(Cl)c2)cc1NC(=O)N(Cc1ccccc1)Cc1ccccc1 | 85.1 | 24 | –
CCCCCCNC(=O)Nc1c(C(=O)O)cccc1-c1ccc(Cl)c(Cl)c1 | 65.4 | – | –
CCN(Cc1ccccc1)C(=O)Nc1cc(-c2ccc(C)cc2)sc1C(=O)O | 38.9 | – | –
CCN(Cc1ccccc1)C(=O)Nc1cc(-c2ccc(Oc3ccccc3)cc2)sc1C(=O)O | 97 | 10.1 | –
CCN(Cc1ccccc1)C(=O)Nc1cc(-c2ccc(C#N)cc2)sc1C(=O)O | 18.3 | – | –
CCCCCCNC(=O)Nc1cc(-c2ccc(Cl)c(C(F)(F)F)c2)sc1C(=O)O | 59 | – | –
CCN(C(=O)Nc1cc(-c2ccc(Cl)c(Cl)c2)sc1C(=O)O)c1ccccc1 | 83.2 | 10.5 | –
CN(C(=O)Nc1cc(-c2ccc(Cl)c(Cl)c2)sc1C(=O)O)c1ccccc1 | 71.5 | 23 | –
O=C(NCc1ccncc1)Nc1cc(-c2ccc(Cl)c(Cl)c2)sc1C(=O)O | 54 | – | –
CCCCN(C(=O)Nc1c(-c2cc(Cl)ccc2Cl)csc1C(=O)O)c1ccccc1 | 73.4 | 17 | –
CCCCCCNC(=O)Nc1cc(-c2ccc(Cl)c(Cl)c2)sc1C(=O)O | 72.2 | 28.5 | –
CCN(Cc1ccccc1)C(=O)Nc1cc(-c2ccc(Br)cc2)sc1C(=O)O | 52.3 | – | –
CCCCCCNC(=O)Nc1cc(-c2cc(Cl)ccc2Cl)sc1C(=O)O | 93.4 | 21.8 | –
O=C(Nc1ccccc1)Nc1cc(-c2ccc(Cl)c(Cl)c2)sc1C(=O)O | 86.8 | 14.4 | –
CCCCCCNC(=O)Nc1cc(-c2ccc(Cl)cc2)sc1C(=O)O | 27.2 | – | –
CCCCCCNC(=O)Nc1cc(-c2ccccc2)sc1C(=O)O | 25.1 | – | –
CCCCCCNC(=O)Nc1ccsc1C(=O)O | < 10 | – | –
CCCCN(Cc1ccccc1)C(=O)Nc1cc(-c2ccc(Cl)c(Cl)c2)sc1C(=O)O | 42.5 | – | –
Nc1c(-c2ccc(Cl)c(Cl)c2)csc1C(=O)O | < 10 | – | –
O=C(O)c1sc(-c2ccc(Cl)c(Cl)c2)cc1NC(=O)N(Cc1ccccc1)c1ccccc1 | 91.3 | 2.94 | –
CN(Cc1ccccc1)C(=O)Nc1cc(-c2ccc(Cl)c(Cl)c2)sc1C(=O)O | 86.9 | 10 | –
CCCCN(C(=O)Nc1c(-c2ccc(Oc3ccccc3)cc2)csc1C(=O)O)c1ccccc1 | 100 | 3.9 | IC50 (HepG2): 57 µM; MIC (Enterococcus faecium [3]): 16 µM (≈ 7.79 µg/mL); MIC (Enterococcus faecium [4]): 8 µM (≈ 3.89 µg/mL); MIC (Streptococcus pneumoniae [5]): 4 µM (≈ 1.95 µg/mL); MIC (Streptococcus pneumoniae [6]): 16 µM (≈ 7.79 µg/mL); MIC (Staphylococcus aureus): 16 µM (≈ 7.79 µg/mL); IC50 (HEK293): 25.5 µM; IC50 (A549): 49.3 µM; solubility kinetic [7]: > 200 µM
O=C(NCCc1ccccc1)Nc1cc(-c2ccc(Cl)c(Cl)c2)sc1C(=O)O | 91.7 | 15.3 | –
CCCCN(C(=O)Nc1cc(-c2ccc(Cl)c(Cl)c2)sc1C(=O)O)c1ccccc1 | 99.6 | 2.35 | IC50 (HepG2): 95.6 µM; MIC (Enterococcus faecium [3]): 8 µM (≈ 3.71 µg/mL); MIC (Enterococcus faecium [4]): 2 µM (≈ 0.927 µg/mL); MIC (Streptococcus pneumoniae [5]): 2 µM (≈ 0.927 µg/mL); MIC (Streptococcus pneumoniae [6]): 0.5 µM (≈ 0.232 µg/mL); MIC (Staphylococcus aureus): 23 µM (≈ 10.7 µg/mL); IC50 (HEK293): 52.5 µM; IC50 (A549): > 100 µM; solubility kinetic [7]: 107 µM (≈ 49.4 µg/mL)
